In PubChem BioAssay AID624084 (The Scripps Research Institute Molecular Screening Center, 2012):

Target: metallo-beta-lactamase IMP-1 (Pseudomonas aeruginosa)
Experiment: inhibition constants against purified IMP-1 – biochemical, absorbance, Ki and Km, nonselective VIM-2 MBL inhibitor project, late-stage follow-up (AID 624084)
Details: recombinant IMP-1, nitrocefin hydrolysis absorbance 495 nm, kinetic
Outline: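 System: IMP-1 enzyme; Medium: HEPES buffer pH 7.1 with ZnSO4 and Brij 35; Also added: nitrocefin substrate across a range of concentrations; Dosing: varied inhibitor concentrations; Timing: 6 min continuous absorbance reading at room temperature; Measured by: continuous absorbance at 495 nm from nitrocefin cleavage; Read-out basis: Ki from mixed-inhibition model fit.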

`CN1CCN(NC(=O)CN2C(=O)/C(=C/c3c(Cl)ccc(Cl)c3Cl)SC2=S)CC1` gave a Ki of 930 nM.
